From ChEMBL document CHEMBL3875163, “Novel urea and bis-urea primaquine derivatives with hydroxyphenyl or halogenphenyl substituents: Synthesis and biological evaluation” (Eur J Med Chem, 2016)
Values after ≈ are worked out from the molar mass of the structure shown.

Tests used:
Candida albicans = test: Antifungal activity against Candida albicans ATCC 90028 after 18 hrs by serial microdilution broth assay; assay type: functional; details: ATCC 90028, 18 h
In short: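 Yeast microdilution in RPMI 1640 with glutamine plus 2% glucose, 1000 to 0.78125 µg/ml from 10 mg/ml DMSO stocks. Growth read with XTT (10 mg/ml) mixed 7:1 with menadione (1 mg/ml in acetone), absorbance at 540 nm. MIC taken as lowest concentration giving 50% growth inhibition versus untreated cells; tests in duplicate.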

[1] = Antioxidant activity assessed as inhibition of AAPH-induced linoleic acid lipid peroxidation at 1 x 10^-4 M by UV-absorbance method relative to control; assay type: functional
In short: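 Linoleic acid peroxidation: 16 mM sodium linoleate dispersion in 0.05 M phosphate buffer pH 7.4 at 37 °C under air, initiated by AAPH (40 mM solution); compound at 1 × 10^-4 M; oxidation followed at 234 nm. At least triplicate.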

[2] = Growth inhibition of human SW620 cells after 72 hrs by MTT assay; assay type: functional, cell-based; details: SW-620, 72 h
In short: (§1)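 Modified NCI DTP protocol: cells in DMEM with 10% FBS, 2 mM glutamine, antibiotics, 37 °C, 5% CO2; seeded 1 × 10^4 to 3 × 10^4 cells/ml on day 0, exposed to five 10-fold dilutions (10^-8 to 10^-4 M) for 72 h; solvent control. MTT read-out; quadruplicate points in three experiments; IC50 by linear regression of growth percentages bracketing 50%.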

[3] = Growth inhibition of human MIAPaCa2 cells after 72 hrs by MTT assay; assay type: functional, cell-based; details: MIA PaCa-2, 72 h
[4] = Growth inhibition of human CEM cells after 72 hrs by MTT assay; assay type: functional, cell-based; details: CCRF-CEM
[5] = Antioxidant activity assessed as DPPH radical scavenging activity at 100 uM after 60 mins relative to control; assay type: functional
In short: (§2)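 Compound in DMSO added to DPPH in absolute ethanol, 0.1 mM final; absorbance at 517 nm after 20 and 60 min at room temperature. At least triplicate.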

[6] = Growth inhibition of human NCI-H460 cells after 72 hrs by MTT assay; assay type: functional, cell-based; details: NCI-H460, 72 h; in short: as §1
[7] = Antioxidant activity assessed as DPPH radical scavenging activity at 100 uM after 20 mins relative to control; assay type: functional; in short: as §2
[8] = Growth inhibition of human HeLa cells after 72 hrs by MTT assay; assay type: functional, cell-based
[9] = Growth inhibition of human Molt4/C8 cells after 72 hrs by MTT assay; assay type: functional, cell-based; details: MOLT-4, 72 h
[10] = Growth inhibition of human MCF7 cells after 72 hrs by MTT assay; assay type: functional, cell-based; details: MCF7, 72 h; in short: as §1
[11] = Growth inhibition of mouse L1210 cells after 72 hrs by MTT assay; assay type: functional, cell-based; details: L1210, 72 h
Glycine max = test: Inhibition of soybean LOX assessed as reduction in conversion of sodium linoleate to 13-hydroperoxylinoleic acid at 1 x 10^-4 M relative to control
In short: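 Soybean lipoxygenase incubated at room temperature with sodium linoleate (0.1 mM) and test compound (DMSO stocks); formation of 13-hydroperoxylinoleic acid read at 234 nm. Single-point screening at 1 × 10^-4 M; IC50 from several concentrations. At least triplicate.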

Staphylococcus aureus [12] = test: Antibacterial activity against methicillin sensitive Staphylococcus aureus ATCC 25213 after 18 hrs by serial microdilution broth assay; assay type: functional; details: ATCC 25213, 18 h
In short: (§3)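 Broth microdilution MIC per EUCAST for aerobic bacteria in Mueller-Hinton broth, serial dilution 1000 to 0.78125 µg/ml from 10 mg/ml DMSO stocks. Inoculum from trypticase soy broth cultures (18 h, 37 °C), set to 0.5 McFarland in PBS pH 7.4, diluted 1:10. 18 h aerobic incubation at 35 °C in dark, then TTC 0.5 mg/ml for 3 h, HCl-isopropanol, A490. MIC = lowest concentration giving 50% inhibition versus untreated; duplicates.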

Staphylococcus aureus [13] = test: Antibacterial activity against methicillin resistant Staphylococcus aureus MFBF 10679 after 18 hrs by serial microdilution broth assay; assay type: functional; details: MFBF 10679, 18 h
In short: (§4)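 EUCAST-based broth microdilution in Mueller-Hinton broth. Glycerol stock cultures grown in trypticase soy broth 18 h at 37 °C; inoculum in PBS pH 7.4 at 0.5 McFarland, diluted 1:10 in broth. Compounds from DMSO stocks, 1000 to 0.78125 µg/ml; 18 h aerobic, 35 °C, dark. TTC 0.5 mg/ml added, 3 h, then HCl/isopropanol, A490. MIC = lowest concentration giving 50% inhibition vs untreated; duplicates, averaged.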

Staphylococcus aureus [14] = test: Antibacterial activity against methicillin sensitive Staphylococcus aureus ATCC 25923 after 18 hrs by serial microdilution broth assay; assay type: functional; details: ATCC 25923, 18 h; in short: as §4
Bacillus cereus = test: Antibacterial activity against Bacillus cereus ATCC 11778 after 18 hrs by serial microdilution broth assay; assay type: functional; details: ATCC 11778, 18 h; in short: as §3
Pseudomonas aeruginosa [15] = test: Antibacterial activity against Pseudomonas aeruginosa ATCC 9027 after 18 hrs by serial microdilution broth assay; assay type: functional; details: ATCC 9027, 18 h; in short: as §4
Staphylococcus aureus [16] = test: Antibacterial activity against Staphylococcus aureus ATCC 6538 after 18 hrs by serial microdilution broth assay; assay type: functional; details: ATCC 6538, 18 h; in short: as §3
Pseudomonas aeruginosa [17] = test: Antibacterial activity against multi-drug resistant Pseudomonas aeruginosa MFBF after 18 hrs by serial microdilution broth assay; assay type: functional; in short: as §4
Enterococcus faecalis [18] = test: Antibacterial activity against vancomycin resistant Enterococcus faecalis MFBF 11419 after 18 hrs by serial microdilution broth assay; assay type: functional; details: MFBF 11419, 18 h; in short: as §4
Escherichia coli = test: Antibacterial activity against Escherichia coli ATCC 10535 after 18 hrs by serial microdilution broth assay; assay type: functional; details: ATCC 10535, 18 h; in short: as §3
Pseudomonas aeruginosa [19] = test: Antibacterial activity against Pseudomonas aeruginosa ATCC 27853 after 18 hrs by serial microdilution broth assay; assay type: functional; details: ATCC 27853, 18 h; in short: as §3
Bacillus pumilus = test: Antibacterial activity against Bacillus pumilus NCTC 8241 after 18 hrs by serial microdilution broth assay; assay type: functional; details: NCTC 8241, 18 h; in short: as §3
Bacillus spizizenii = test: Antibacterial activity against Bacillus subtilis ATCC 6633 after 18 hrs by serial microdilution broth assay; assay type: functional; details: ATCC 6633, 18 h; in short: as §3
Enterococcus faecalis [20] = test: Antibacterial activity against vancomycin susceptible Enterococcus faecalis ATCC 29212 after 18 hrs by serial microdilution broth assay; assay type: functional; details: ATCC 29212, 18 h; in short: as §3
Staphylococcus aureus [21] = test: Antibacterial activity against methicillin resistant Staphylococcus aureus MFBF 10682 after 18 hrs by serial microdilution broth assay; assay type: functional; details: MFBF 10682, 18 h; in short: as §4

Structure (SMILES)	inhibition [1]	IC50 [2]	IC50 [3]	IC50 [4]	Activity [5]	IC50 [6]	Activity [7]	IC50 [8]	IC50 [9]	IC50 [10]	IC50 [11]	inhibition (Glycine max)	also measured
C[C@@H](c1ncncc1F)[C@](O)(Cn1cncn1)c1ccc(F)cc1F [VORICONAZOLE]													MIC50 (Candida albicans): 0.5 µg/mL (≈ 1.43 µM)
COc1cc(NC(C)CCCNC(=O)Nc2ccc(O)cc2)c2ncccc2c1 (configuration not stated)	54%	30 µM	57 µM	23 µM	94.5%	34 µM	95.5%	70 µM	21 µM	5.2 µM	21 µM	49.9%	
COc1cc(NC(C)CCCNC(=O)Nc2ccc(F)cc2)c2ncccc2c1 (configuration not stated)	64.4%	25 µM	21 µM	26 µM	24.7%	26 µM		20 µM	24 µM	26 µM	18 µM	39.8%	
COc1cc(NC(C)CCCNC(=O)Nc2ccc(Cl)cc2)c2ncccc2c1 (configuration not stated)	81.9%	28 µM	22 µM	24 µM	37%	34 µM	24%	18 µM	24 µM	12 µM	19 µM	21.6%	
COc1cc(NC(C)CCCNC(=O)NNC(=O)Nc2cccc(Cl)c2)c2ncccc2c1 (configuration not stated)	70.8%	25 µM	74 µM	81 µM	95.1%	32 µM	97.9%	44 µM	93 µM	0.22 µM	27 µM	48.4%	
COc1cc(NC(C)CCCNC(=O)NNC(=O)Nc2ccc(Cl)cc2)c2ncccc2c1 (configuration not stated)	42.1%	48 µM	≥ 250 µM	108 µM	100%	63 µM	97.6%	120 µM	186 µM	0.18 µM	58 µM	39%	
COc1cc(NC(C)CCCN)c2ncccc2c1 (configuration not stated) [PRIMAQUINE]													MIC50 (Staphylococcus aureus [12]): 70 µg/mL (≈ 270 µM); MIC50 (Staphylococcus aureus [13]): 70 µg/mL (≈ 270 µM); MIC50 (Staphylococcus aureus [14]): 70 µg/mL (≈ 270 µM); MIC50 (Bacillus cereus): 70 µg/mL (≈ 270 µM); MIC50 (Pseudomonas aeruginosa [15]): 70 µg/mL (≈ 270 µM); MIC50 (Staphylococcus aureus [16]): 70 µg/mL (≈ 270 µM); MIC50 (Pseudomonas aeruginosa [17]): 70 µg/mL (≈ 270 µM); MIC50 (Enterococcus faecalis [18]): > 100 µg/mL; MIC50 (Escherichia coli): 65 µg/mL (≈ 251 µM); MIC50 (Pseudomonas aeruginosa [19]): 65 µg/mL (≈ 251 µM); MIC50 (Bacillus pumilus): 70 µg/mL (≈ 270 µM); MIC50 (Bacillus spizizenii): 80 µg/mL (≈ 308 µM); MIC50 (Enterococcus faecalis [20]): > 100 µg/mL; MIC50 (Staphylococcus aureus [21]): 60 µg/mL (≈ 231 µM); MIC50 (Candida albicans): 350 µg/mL (≈ 1350 µM)
COc1cc(NC(C)CCCNC(=O)NNC(=O)Nc2ccc(Br)cc2)c2ncccc2c1 (configuration not stated)		17 µM	231 µM	110 µM	99%	27 µM	96.9%	101 µM	209 µM	0.1 µM	51 µM	28%	
COc1cc(NC(C)CCCNC(=O)Nc2cccc(Cl)c2)c2ncccc2c1 (configuration not stated)	84.1%	26 µM	21 µM	22 µM	35.7%	37 µM		17 µM	21 µM	11 µM	17 µM	11.8%	
